Columns and labels:
A549 = test: Cytotoxicity against human A549 cells by sulforhodamine B dye-staining method; format: functional, cell-based
In short: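 Human lung cancer A549 cells were stained with sulforhodamine B dye, and the IC50 was reported as the cytotoxicity value.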

P388 = test: Cytotoxicity against mouse P388 cells by microculture tetrazolium-formazan method; format: functional, cell-based
In short: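 Murine P388 leukemia cells were assayed by the microculture tetrazolium–formazan method, and the IC50 was reported as the cytotoxicity value.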

| Structure (SMILES) | IC50 (A549) | IC50 (P388) |
| --- | --- | --- |
| CN(C)CCN1C(=O)c2cccc3cccc1c23 | 300 µmol | 79.4 µmol |
| CN(C)CCCN1C(=O)c2cccc3cccc1c23 | 22.9 µmol | 7.76 µmol |
| CN(C)CCNCCN1C(=O)c2cccc3cccc1c23 | 0.489 µmol | 1.69 µmol |
| O=C1c2ccc([N+](=O)[O-])c3cccc(c23)N1CCCl | 52.5 µmol | 17.8 µmol |
| O=C1c2cccc3cccc(c23)N1CCNCCN1C(=O)c2cccc3cccc1c23 | 29.5 µmol | 13.8 µmol |

From ChEMBL document CHEMBL1146316, “Novel antitumor agent family of 1H-benzo[c,d]indol-2-one with flexible basic side chains: synthesis and biological evaluation” (Bioorg Med Chem, 2007)
